pIC50: −log10 of the molar value.
Experiments:
Type in all cases: functional, cell-based
MCF7 = test: Cytotoxicity against human MCF7 cells assessed as growth inhibition after 72 hrs by MTT assay; settings: MCF7, 72 h
Summary of the method: (§1)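 MTT read-out of cell growth, method as in an earlier report. IC50 is the concentration giving 50% inhibition of cell growth. Etoposide and cisplatin were run as positive controls.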

HT-29 = test: Cytotoxicity against human HT-29 cells assessed as growth inhibition after 72 hrs by MTT assay; settings: HT-29, 72 h; summary of the method: as §1
[1] = Cytotoxicity against human HONE1 cells assessed as growth inhibition after 72 hrs by MTT assay; settings: HONE1, 72 h; summary of the method: as §1
P388 = test: Cytotoxicity against mouse P388 cells assessed as growth inhibition after 72 hrs by MTT assay; settings: P388, 72 h; summary of the method: as §1

`CC(=O)O[C@H]1[C@H](OC(C)=O)[C@]2(C)O[C@]3(COC(=O)C3)C[C@H](OC(=O)c3ccccc3)[C@]2(C)[C@H]2CCC=C(C)[C@]12C` showed a pIC50 (MCF7) of 5.22, a pIC50 (HT-29) of 5.39 and a pIC50 [1] of 5.38. It also gave a pIC50 (P388) of 5.28.
With `CC1=CCC[C@H]2[C@@]1(C)[C@@H](OC(=O)c1ccccc1)[C@H](OC(=O)C(O)C(C)C)[C@](C)(O)[C@]2(C)/C=C/C1=CC(=O)OC1` (stereo partly specified) the pIC50 (MCF7) was 5.11, the pIC50 (HT-29) was 5.19 and the pIC50 [1] was 5.41. It also gave a pIC50 (P388) of 5.15.
With `CC1=CCC[C@H]2[C@@]1(C)[C@@H](OC(=O)c1cccnc1)[C@H](OC(=O)c1ccccc1)[C@]1(C)O[C@]3(COC(=O)C3)C[C@H](OC(=O)c3cccnc3)[C@]21C` the pIC50 (MCF7) was 5.24, the pIC50 (HT-29) was 5.33 and the pIC50 [1] was 5.46. The pIC50 (P388) was 5.24.
Compound `COc1cc([C@@H]2c3cc4c(cc3[C@@H](O[C@@H]3O[C@@H]5CO[C@@H](C)O[C@H]5[C@H](O)[C@H]3O)[C@H]3COC(=O)[C@H]23)OCO4)cc(OC)c1O` [ETOPOSIDE] has a pIC50 (MCF7) of 5.66, a pIC50 (HT-29) of 5.70 and a pIC50 [1] of 5.92. It also gave a pIC50 (P388) of 5.89.

From ChEMBL document CHEMBL3774334, “New cytotoxic neo-clerodane diterpenoids from Scutellaria strigillosa” (Bioorg Med Chem Lett, 2016)
